Experimental data pooled from the literature.
Lines come from different studies, so protocols differ.

| Compound | test system | setting | Tmax |
| --- | --- | --- | --- |
| CC(C)(C)c1ccc(O)c(CN(Cc2cc(C(C)(C)C)ccc2O)C2CCC(NC(N)=O)CC2)c1 (stereo not drawn) | male C57BL/6 mouse, brain | intraperitoneal, 5 mg/kg, single dose | 30 min |
| C=CC(=O)N1CC2CC(n3nc(-c4ccc(C(=O)Nc5ccccn5)cc4)c4c(N)ncnc43)CC2C1 (stereo not drawn) | SCID mouse, plasma | oral, 3 mg/kg | 15 min |
| CN1CCC[C@H](CN2c3ccccc3Sc3ccccc32)C1.O=C(O)CCC(=O)O | mouse, plasma | oral, 64 mg/kg, single dose | 120 min |
| CS(=O)(=O)CCNCc1ccc(-c2ccc3ncnc(Nc4ccc(OCc5cccc(F)c5)c(Cl)c4)c3c2)o1 | nude mouse, plasma | oral, 50 mg/kg, single dose | 60 min |
| COc1nc(-c2cc(C)c(N[C@@H](C)c3cc(F)cc(F)c3)nn2)ccc1-n1cnc(C)c1 | male CD-1 mouse, plasma | intravenous, 1 mg/kg, single dose | 4.98 min |
| CC(C)c1cnn2c(NCc3ccccc3)cc(NC[C@H]3CCNC[C@@H]3O)nc12 | female nude mouse, tumour | oral, 100 mg/kg, tumour-bearing | 360 min |
| COc1ccc(C(O)COc2ccc(-c3csc(-c4ccc(OCC(O)c5ccc(OC)c(OC)c5)cc4)n3)cc2)cc1OC (stereo not drawn) | C57BL/6 mouse, plasma | oral, 30 mg/kg | 60 min |
| Cc1ccc(NC(=O)c2ccc(CN3CCN(C)CC3)cc2)cc1Nc1nccc(-c2cncc(-c3oncc3C)c2)n1 | male C57BL/6 mouse, plasma | oral, 100 mg/kg/day | 240 min |
| [Cl-].c1csc([I+]c2cccs2)c1 | mouse, plasma | intraperitoneal | ≤ 1 min |
| CCCc1c(C2CCCCN2CCN2CCOCC2)[nH]c2cc(OC(F)(F)F)ccc12 (stereo not drawn) | male mouse, plasma | oral, 30 mg/kg | 60 min |
| COc1ccc2c3c1O[C@H]1C[C@@H](OC(=O)c4ccccc4)C=C[C@@]31CCN(C)C2 | mouse, blood | intravenous, 3 mg/kg | 3 min |
| CCc1cc(OC)c2nccc(N3CCc4c(cc(Cn5ccnc5)cc4-c4cn(C)nc4C(F)(F)F)C3=O)c2c1 | male CD-1 mouse, plasma | oral, 50 mg/kg | 42 min |
| O=S(=O)(c1ccc(-c2ccc3nccc(Nc4ccncn4)c3c2)cc1)N1CCOCC1 | female BALB/c mouse, plasma | intraperitoneal, 10 mg/kg | 15 min |
| Cc1ccc2cncc(N3CCc4c(cc(Cn5ccnc5)cc4-c4cn(C)nc4C(F)(F)F)C3=O)c2c1 | male CD-1 mouse, plasma | oral, 10 mg/kg | 18 min |
| CNCCN(C)c1cc(C#N)cc(CCc2cc(C)cc(N)n2)c1 | male BALB/c mouse, plasma | oral, 10 mg/kg | 15 min |
| CN1C(=O)c2ccccc2[S@+]([O-])c2ccc(C(=O)NCCc3cccs3)cc21 | male C57BL/6 mouse, plasma | intraperitoneal, 30 mg/kg, single dose | 15 min |
| CNC(=O)c1cc(Oc2ccc(NC(=O)Nc3ccc(Cl)c(C(F)(F)F)c3)c(F)c2)ccn1 | male mouse, plasma | oral, 10 mg/kg, single dose | 162 min |
| CNC(=O)[C@H](Cc1c[nH]cn1)NC(=O)CN(CCCc1ccccc1)CC(=O)OC | male C57BL/6 mouse, plasma | intraperitoneal, 30 mg/kg | 10 min |
